Data as given in ChEMBL document CHEMBL1150790, “Biochemical characterization of PER-2 and genetic environment of blaPER-2” (Antimicrob Agents Chemother, 2007).
Converted amounts (≈) assume the structure as drawn.

Columns and labels:
Alcaligenes faecalis [1] = assay: Ratio of Kcat to Km of Alcaligenes faecalis PER2 beta lactamase
Summary of the method: (§1)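 Purified recombinant PER-2 (expressed in E. coli BL21(DE3) from pET28a(+), IPTG-induced, Q-Sepharose purified). β-Lactam hydrolysis was followed spectrophotometrically at 30°C. For good substrates, Km and kcat came from initial rates. […] For poor substrates, kcat came from complete hydrolysis time courses.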

Escherichia coli [2] = assay: Antimicrobial activity against Escherichia coli 33587-TC9 by agar dilution method; format: functional
Summary of the method: (§2)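 MICs were determined by agar dilution following CLSI guidelines, with inoculum applied by a Steers multipoint inoculator.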

Alcaligenes faecalis [3] = assay: Activity of Alcaligenes faecalis PER2 beta lactamase; summary of the method: as §1
Escherichia coli [4] = assay: Antimicrobial activity against Escherichia coli CAG12177 by agar dilution method; format: functional; summary of the method: as §2
[5] = molecular target: T1, PER-2 beta-lactamase (Citrobacter freundii) (UniProt A2RP81); assay: Ratio of Kcat to Km of Citrobacter freundii PER2 beta lactamase relative to cephalothin
T1 sequence (whole entry): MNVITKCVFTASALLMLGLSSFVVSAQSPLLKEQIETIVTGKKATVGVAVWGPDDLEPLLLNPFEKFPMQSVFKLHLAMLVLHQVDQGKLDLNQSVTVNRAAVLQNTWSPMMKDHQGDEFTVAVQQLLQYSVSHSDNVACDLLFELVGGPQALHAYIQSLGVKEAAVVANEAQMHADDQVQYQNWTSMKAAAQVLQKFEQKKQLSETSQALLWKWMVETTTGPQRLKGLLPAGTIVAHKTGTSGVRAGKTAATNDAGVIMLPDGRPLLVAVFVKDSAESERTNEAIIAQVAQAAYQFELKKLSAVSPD
Summary of the method: (§3)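 Purified recombinant PER-2 (E. coli BL21(DE3) expression, Q-Sepharose purification) was assayed spectrophotometrically at 30°C in 500 μl. kcat and Km came from initial steady-state rates.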

Citrobacter freundii = assay: Antimicrobial activity against Citrobacter freundii 33587 isolate by agar dilution method; format: functional; summary of the method: as §2
PER-2 beta-lactamase = molecular target: T2, PER-2 beta-lactamase (Citrobacter freundii, UniProt A2RP81); assay: Inhibition of Citrobacter freundii PER2 beta lactamase
T2 sequence (A2RP81 whole entry): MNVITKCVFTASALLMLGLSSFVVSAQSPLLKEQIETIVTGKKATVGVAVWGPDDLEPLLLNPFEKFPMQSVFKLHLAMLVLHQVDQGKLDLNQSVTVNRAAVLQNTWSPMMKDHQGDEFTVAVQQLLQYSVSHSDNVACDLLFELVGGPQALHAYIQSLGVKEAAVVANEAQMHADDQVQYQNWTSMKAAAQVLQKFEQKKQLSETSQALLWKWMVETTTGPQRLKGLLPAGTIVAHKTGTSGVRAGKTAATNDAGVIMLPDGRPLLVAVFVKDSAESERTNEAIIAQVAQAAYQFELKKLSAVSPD
Summary of the method: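 Purified recombinant PER-2 was incubated with the drug plus 100 μM nitrocefin as reporter substrate in 500 μl at 30°C. Residual enzyme activity was read spectrophotometrically. Apparent Km values were derived as competitive inhibitor constants (Ki).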

[6] = substrate: CC(=O)OCC1=C(C(=O)O)N2C(=O)[C@@H](NC(=O)Cc3cccs3)[C@H]2SC1; assay: (§4) Ratio of Kcat to Km of Citrobacter freundii PER2 beta lactamase; summary of the method: as §3
[7] = substrate: CCN1CCN(C(=O)N[C@@H](C(=O)N[C@@H]2C(=O)N3[C@@H]2SC(C)(C)[C@@H]3C(=O)O)c2ccccc2)C(=O)C1=O; assay: as §4; summary of the method: as §3
[8] = substrate: CO/N=C(\C(=O)N[C@@H]1C(=O)N2C(C(=O)O)=C(COC(N)=O)CS[C@H]12)c1ccco1; assay: as §4; summary of the method: as §3
[9] = substrate: CC1(C)S[C@@H]2[C@H](NC(=O)[C@H](N)c3ccccc3)C(=O)N2[C@H]1C(=O)O; assay: as §4; summary of the method: as §3
[10] = substrate: C[C@H]1[C@H](NC(=O)/C(=N\OC(C)(C)C(=O)O)c2csc(N)n2)C(=O)N1S(=O)(=O)O; assay: as §4; summary of the method: as §3
[11] = substrate: CCN1CCN(C(=O)N[C@@H](C(=O)N[C@@H]2C(=O)N3C(C(=O)O)=C(CSc4nnnn4C)CS[C@H]23)c2ccc(O)cc2)C(=O)C1=O; assay: as §4; summary of the method: as §3
[12] = substrate: CC1(C)S[C@@H]2[C@H](NC(=O)Cc3ccccc3)C(=O)N2[C@H]1C(=O)O; assay: as §4; summary of the method: as §3
[13] = substrate: CC(C)(O/N=C(\C(=O)N[C@@H]1C(=O)N2C(C(=O)[O-])=C(C[n+]3ccccc3)CS[C@H]12)c1csc(N)n1)C(=O)O; assay: as §4; summary of the method: as §3
[14] = substrate: CO/N=C(\C(=O)N[C@@H]1C(=O)N2C(C(=O)O)=C(COC(C)=O)CS[C@H]12)c1csc(N)n1; assay: as §4; summary of the method: as §3
[15] = substrate: O=C(Cc1cccs1)N[C@@H]1C(=O)N2C(C(=O)O)=C(/C=C/c3ccc([N+](=O)[O-])cc3[N+](=O)[O-])CS[C@H]12; assay: as §4; summary of the method: as §3
[16] = substrate: CO/N=C(\C(=O)N[C@@H]1C(=O)N2C(C(=O)[O-])=C(C[N+]3(C)CCCC3)CS[C@H]12)c1csc(N)n1; assay: as §4; summary of the method: as §3
[17] = substrate: CC(=O)OCC1=C(C(=O)O)N2C(=O)[C@@H](NC(=O)Cc3cccs3)[C@H]2SC1; assay: (§5) Activity of Citrobacter freundii PER2 beta lactamase
[18] = substrate: CCN1CCN(C(=O)N[C@@H](C(=O)N[C@@H]2C(=O)N3[C@@H]2SC(C)(C)[C@@H]3C(=O)O)c2ccccc2)C(=O)C1=O; assay: as §5
[19] = substrate: CO/N=C(\C(=O)N[C@@H]1C(=O)N2C(C(=O)O)=C(COC(N)=O)CS[C@H]12)c1ccco1; assay: as §5
[20] = substrate: CC1(C)S[C@@H]2[C@H](NC(=O)[C@H](N)c3ccccc3)C(=O)N2[C@H]1C(=O)O; assay: as §5
[21] = substrate: C[C@H]1[C@H](NC(=O)/C(=N\OC(C)(C)C(=O)O)c2csc(N)n2)C(=O)N1S(=O)(=O)O; assay: as §5
[22] = substrate: CCN1CCN(C(=O)N[C@@H](C(=O)N[C@@H]2C(=O)N3C(C(=O)O)=C(CSc4nnnn4C)CS[C@H]23)c2ccc(O)cc2)C(=O)C1=O; assay: as §5
[23] = substrate: CC1(C)S[C@@H]2[C@H](NC(=O)Cc3ccccc3)C(=O)N2[C@H]1C(=O)O; assay: as §5
[24] = substrate: CC(C)(O/N=C(\C(=O)N[C@@H]1C(=O)N2C(C(=O)[O-])=C(C[n+]3ccccc3)CS[C@H]12)c1csc(N)n1)C(=O)O; assay: as §5
[25] = substrate: C[C@@H](O)[C@H]1C(=O)N2C(C(=O)O)=C(SCCNC=N)C[C@H]12; assay: as §5
[26] = substrate: CO[C@@]1(NC(=O)Cc2cccs2)C(=O)N2C(C(=O)O)=C(COC(N)=O)CS[C@@H]21; assay: as §5
[27] = substrate: CO/N=C(\C(=O)N[C@@H]1C(=O)N2C(C(=O)O)=C(COC(C)=O)CS[C@H]12)c1csc(N)n1; assay: as §5
[28] = substrate: O=C(Cc1cccs1)N[C@@H]1C(=O)N2C(C(=O)O)=C(/C=C/c3ccc([N+](=O)[O-])cc3[N+](=O)[O-])CS[C@H]12; assay: as §5
[29] = substrate: CO/N=C(\C(=O)N[C@@H]1C(=O)N2C(C(=O)[O-])=C(C[N+]3(C)CCCC3)CS[C@H]12)c1csc(N)n1; assay: as §5

`CC(C)(O/N=C(\C(=O)N[C@@H]1C(=O)N2C(C(=O)[O-])=C(C[n+]3ccccc3)CS[C@H]12)c1csc(N)n1)C(=O)O` [CEFTAZIDIME] was tested, and the kcat/Km (Alcaligenes faecalis [1]) was 30000 M⁻¹ s⁻¹, the MIC (Escherichia coli [2]) was > 128 µg/mL and the Km (Alcaligenes faecalis [3]) was 806 µM. The MIC (Escherichia coli [4]) was ≤ 0.063 µg/mL, the Activity [5] was 64% and the MIC (Citrobacter freundii) was 128 µg/mL (≈ 234 µM).

With `CC(=O)OCC1=C(C(=O)O)N2C(=O)[C@@H](NC(=O)Cc3cccs3)[C@H]2SC1` [CEPHALOTHIN] the MIC (Escherichia coli [2]) was > 512 µg/mL, the MIC (Escherichia coli [4]) was 0.5 µg/mL (≈ 1.26 µM) and the Activity [5] was 100%. It also gave an MIC (Citrobacter freundii) of 512 µg/mL (≈ 1290 µM).

`O=C(N[C@H](CO)[C@H](O)c1ccc([N+](=O)[O-])cc1)C(Cl)Cl` [CHLORAMPHENICOL] was tested, and the MIC (Escherichia coli [2]) was > 32 µg/mL, the MIC (Escherichia coli [4]) was 2 µg/mL (≈ 6.19 µM) and the MIC (Citrobacter freundii) was > 32 µg/mL.

`C[C@@H](O)[C@H]1C(=O)N2C(C(=O)O)=C(SCCNC=N)C[C@H]12` [IMIPENEM ANHYDROUS] was tested, and the MIC (Escherichia coli [2]) was 0.125 µg/mL (≈ 0.418 µM), the Ki (PER-2 beta-lactamase) was 60 nM and the MIC (Escherichia coli [4]) was ≤ 0.063 µg/mL. The MIC (Citrobacter freundii) was 0.063 µg/mL (≈ 0.21 µM).

With `NC[C@H]1O[C@H](O[C@H]2[C@H](O)[C@@H](O[C@H]3O[C@H](CO)[C@@H](O)[C@H](N)[C@H]3O)[C@H](N)C[C@@H]2N)[C@H](O)[C@@H](O)[C@@H]1O` [KANAMYCIN] the MIC (Escherichia coli [2]) was > 128 µg/mL, the MIC (Escherichia coli [4]) was ≤ 0.25 µg/mL and the MIC (Citrobacter freundii) was > 128 µg/mL.

`CCn1cc(C(=O)O)c(=O)c2ccc(C)nc21` [NALIDIXIC ACID] was tested, and the MIC (Escherichia coli [2]) was > 128 µg/mL, the MIC (Escherichia coli [4]) was > 128 µg/mL and the MIC (Citrobacter freundii) was 2 µg/mL (≈ 8.61 µM).

`CCN1CCN(C(=O)N[C@@H](C(=O)N[C@@H]2C(=O)N3[C@@H]2SC(C)(C)[C@@H]3C(=O)O)c2ccccc2)C(=O)C1=O` [PIPERACILLIN] was tested, and the MIC (Escherichia coli [2]) was 256 µg/mL (≈ 495 µM), the Ki (PER-2 beta-lactamase) was 200 nM and the MIC (Escherichia coli [4]) was 0.063 µg/mL (≈ 0.122 µM). It also gave an Activity [5] of 30% and an MIC (Citrobacter freundii) of 256 µg/mL (≈ 495 µM).

For `CN(C)[C@@H]1C(O)=C(C(N)=O)C(=O)[C@@]2(O)C(O)=C3C(=O)c4c(O)cccc4[C@@](C)(O)[C@H]3C[C@@H]12` [TETRACYCLINE], the MIC (Escherichia coli [2]) was 32 µg/mL (≈ 72 µM), the MIC (Escherichia coli [4]) was 32 µg/mL (≈ 72 µM) and the MIC (Citrobacter freundii) was 0.5 µg/mL (≈ 1.13 µM).

B1: PER-2 beta-lactamase (Citrobacter freundii), A2RP81 (protein)
chain: MNVITKCVFTASALLMLGLSSFVVSAQSPLLKEQIETIVTGKKATVGVAVWGPDDLEPLLLNPFEKFPMQSVFKLHLAMLVLHQVDQGKLDLNQSVTVNRAAVLQNTWSPMMKDHQGDEFTVAVQQLLQYSVSHSDNVACDLLFELVGGPQALHAYIQSLGVKEAAVVANEAQMHADDQVQYQNWTSMKAAAQVLQKFEQKKQLSETSQALLWKWMVETTTGPQRLKGLLPAGTIVAHKTGTSGVRAGKTAATNDAGVIMLPDGRPLLVAVFVKDSAESERTNEAIIAQVAQAAYQFELKKLSAVSPD
B1 was tested, and the kcat/Km [6] was 670000 M⁻¹ s⁻¹, the kcat/Km [7] was 200000 M⁻¹ s⁻¹ and the kcat/Km [8] was 300000 M⁻¹ s⁻¹. For the same molecule, the kcat/Km [9] was 350000 M⁻¹ s⁻¹, the kcat/Km [10] was 120000 M⁻¹ s⁻¹ and the kcat/Km [11] was 100000 M⁻¹ s⁻¹. For the same molecule, the kcat/Km [12] was 120000 M⁻¹ s⁻¹, the kcat/Km [13] was 430000 M⁻¹ s⁻¹ and the kcat/Km [14] was 760000 M⁻¹ s⁻¹. It also gave a kcat/Km [15] of 1.5e+06 M⁻¹ s⁻¹, a kcat/Km [16] of 20000 M⁻¹ s⁻¹ and a Km [17] of 9 µM. It also gave a kcat [17] of 6 s⁻¹, a kcat [18] of 0.04 s⁻¹ and a Km [19] of 21 µM. It also gave a kcat [19] of 6 s⁻¹, a Km [20] of 38 µM and a kcat [20] of 12 s⁻¹. It also gave a kcat [21] of 0.23 s⁻¹, a Km [22] of 5 µM and a kcat [22] of 0.5 s⁻¹. It also gave a Km [23] of 16 µM, a kcat [23] of 2 s⁻¹ and a Km [24] of 320 µM. The kcat [24] was 140 s⁻¹, the kcat [25] was < 0.001 s⁻¹ and the kcat [26] was < 0.001 s⁻¹. It also gave a Km [27] of 46 µM, a kcat [27] of 34 s⁻¹ and a Km [28] of 32 µM. For the same molecule, the kcat [28] was 48 s⁻¹, the Km [29] was 16 µM and the kcat [29] was 0.39 s⁻¹.
